Assay results from ChEMBL document CHEMBL3098070, “Rational design, synthesis and antitubercular evaluation of novel 2-(trifluoromethyl)phenothiazine-[1,2,3]triazole hybrids” (Bioorg Med Chem Lett, 2014).
Values after ≈ are worked out from the molar mass of the structure shown.

Assays:
[1] = tested on: Mycobacterium tuberculosis; test: Antimycobacterial activity against Mycobacterium tuberculosis H37Rv ATCC 27294 assessed as parasite growth inhibition after 28 days by agar dilution method; format: functional; details: H37Rv ATCC 27294, 672 h
Procedure, shortened: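 Agar dilution in Middlebrook 7H11 with OADC; two-fold dilutions 50.0 to 0.4 µg/mL. Inoculum from fresh 7H11 slants, adjusted to 1 mg/mL wet weight in 0.05% Tween 80 saline, diluted 10-2 to 107 cfu/mL; 5 µL spotted per tube. Incubated 37 °C, read at 28 days. MIC = lowest concentration giving complete growth inhibition; triplicates.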

[2] = Cytotoxicity against HEK293T cells at 50 ug/ml after 72 hrs by MTT assay; format: cell-based, HEK-293T; details: human, read-out: INH
Procedure, shortened: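 HEK-293T human embryonic kidney cells exposed to compound at 50 µg/mL for 72 h; viability by cellular MTT conversion to formazan (non-radioactive cell proliferation kit); reported as percentage inhibition of cells.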

[3] = Selectivity index, ratio of cytotoxicity for HEK293T cells to MIC for Mycobacterium tuberculosis H37Rv; format: toxicity, cell-based, HEK-293T; details: human, read-out: Selectivity Index

Compound	MIC [1] [mg/L]	cytotoxicity at 72 h, 50 ug/ml [2] [%]	selectivity ratio [3]
O=C(Cn1cc(-c2ccsc2)nn1)N1c2ccccc2Sc2ccc(C(F)(F)F)cc21	25 (≈ 54.5 µM)		
CCCCCCc1cn(CC(=O)N2c3ccccc3Sc3ccc(C(F)(F)F)cc32)nn1	6.25 (≈ 13.6 µM)	25.6	> 10
O=C(Cn1cc(CCCO)nn1)N1c2ccccc2Sc2ccc(C(F)(F)F)cc21	12.5 (≈ 28.8 µM)		
O=C(Cn1cc(CCc2ccccc2)nn1)N1c2ccccc2Sc2ccc(C(F)(F)F)cc21	25 (≈ 52 µM)		
O=C(Cn1cc(C2(O)CCCC2)nn1)N1c2ccccc2Sc2ccc(C(F)(F)F)cc21	12.5 (≈ 27.1 µM)		
O=C(Cn1cc(C2(O)CCCCC2)nn1)N1c2ccccc2Sc2ccc(C(F)(F)F)cc21	25 (≈ 52.7 µM)		
O=C(Cn1cc(-c2ccccc2)nn1)N1c2ccccc2Sc2ccc(C(F)(F)F)cc21	12.5 (≈ 27.6 µM)		
Cc1cccc(-c2cn(CC(=O)N3c4ccccc4Sc4ccc(C(F)(F)F)cc43)nn2)c1	25 (≈ 53.6 µM)		
Cc1ccc(-c2cn(CC(=O)N3c4ccccc4Sc4ccc(C(F)(F)F)cc43)nn2)cc1	25 (≈ 53.6 µM)		
CC(C)(C)c1ccc(-c2cn(CC(=O)N3c4ccccc4Sc4ccc(C(F)(F)F)cc43)nn2)cc1	25 (≈ 49.2 µM)		
COc1cccc(-c2cn(CC(=O)N3c4ccccc4Sc4ccc(C(F)(F)F)cc43)nn2)c1	6.25 (≈ 13 µM)	34.6	> 10
COc1ccc(-c2cn(CC(=O)N3c4ccccc4Sc4ccc(C(F)(F)F)cc43)nn2)c(C)c1	12.5 (≈ 25.2 µM)		
O=C(Cn1cc(-c2ccc([N+](=O)[O-])cc2)nn1)N1c2ccccc2Sc2ccc(C(F)(F)F)cc21	25 (≈ 50.3 µM)		
O=C(Cn1cc(-c2ccc(F)cc2F)nn1)N1c2ccccc2Sc2ccc(C(F)(F)F)cc21	6.25 (≈ 12.8 µM)	30.6	> 10
O=C(Cn1cc(-c2ccc(Cl)c(Cl)c2)nn1)N1c2ccccc2Sc2ccc(C(F)(F)F)cc21	≤ 25		
CCCCCc1ccc(-c2cn(CC(=O)N3c4ccccc4Sc4ccc(C(F)(F)F)cc43)nn2)cc1	≤ 25		
O=C(Cn1cc(-c2ccc(-c3ccccc3)cc2)nn1)N1c2ccccc2Sc2ccc(C(F)(F)F)cc21	25 (≈ 47.3 µM)		
CC(=O)c1ccc(C)cc1OCc1cn(CC(=O)N2c3ccccc3Sc3ccc(C(F)(F)F)cc32)nn1	25 (≈ 46.4 µM)		
COc1ccc2cc(-c3cn(CC(=O)N4c5ccccc5Sc5ccc(C(F)(F)F)cc54)nn3)ccc2c1	25 (≈ 46.9 µM)		
O=C(Cn1cc(-c2cc3ccccc3c3ccccc23)nn1)N1c2ccccc2Sc2ccc(C(F)(F)F)cc21	12.5 (≈ 22.6 µM)		
CCCCc1cn(CC(=O)N2c3ccccc3Sc3ccc(C(F)(F)F)cc32)nn1	25 (≈ 57.8 µM)		
CCCCCc1cn(CC(=O)N2c3ccccc3Sc3ccc(C(F)(F)F)cc32)nn1	12.5 (≈ 28 µM)		
CC[C@@H](CO)NCCN[C@@H](CC)CO [ETHAMBUTOL]	3.13 (≈ 15.3 µM)		
NNC(=O)c1ccncc1 [ISONIAZID]	0.1 (≈ 0.729 µM)		
NC(=O)c1cnccn1 [PYRAZINAMIDE]	50 (≈ 406 µM)		
